Measurements from ChEMBL document CHEMBL1157759, “Discovery of GS-9131: Design, synthesis and optimization of amidate prodrugs of the novel nucleoside phosphonate HIV reverse transcriptase (RT) inhibitor GS-9148” (Bioorg Med Chem, 2010).

Legend:
[1] = Clearance in iv dosed Beagle dog after 24 hrs; details: in vivo
[2] = Oral bioavailability in Beagle dog; details: in vivo
[3] = Cytotoxicity against human MT2 cells after 5 days by XTT assay
[4] = Drug metabolism in Beagle dog assessed as ratio of GS-9148 level in PBMC to plasma at 3 mg/kg, po up to 20 mins; assay type: ADME, organism-based, Canis lupus familiaris; set-up: dose 3 mg/kg, route oral; details: in vivo, 2 h, in the assay text read “up to 2 hrs” for “up to 20 mins”
Method in brief: (§1)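 Beagle dogs were given a single oral dose of 3 mg/kg. The prodrug was followed in plasma. The parent diacid and its active diphosphate metabolite were followed inside isolated PBMCs over time after dosing. Plasma half-life and PBMC-to-plasma levels were derived from these time-course profiles.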

[5] = system: Human immunodeficiency virus 1; test: Antiviral activity against HIV1 3B infected in human MT2 cells assessed as inhibition of virus-induced cytopathic effect after 5 days by XTT assay; assay type: functional, organism-based
[6] = Cytotoxicity against human HepG2 cells assessed as inhibition of mitochondrial DNA replication after 14 days; details: read-out: MTC50
[7] = Bioavailability in iv dosed Beagle dog; details: in vivo
[8] = Hydrolytic stability assessed as compound degradation per ug of protein at 10 uM after 90 mins by scintillation counting in presence of human recombinant cathepsin A; details: 1.5 h
PBMC [9] = test: Metabolic stability in cathepsin A-overexpressing human PBMC assessed as compound degradation per ug of protein at 10 uM after 120 mins by scintillation counting; details: 2 h, 30 µM
[10] = Half life in dog hepatocytes at 2 uM by LC/MS/MS analysis; details: for half-life at 2 µM: t1/2; for t1/2: 2 µM
[11] = Half life in dog intestine S9 fraction at 2 uM by LC/MS/MS analysis; details: for half-life at 2 µM: intestine S9 fraction, t1/2
[12] = Half life in human hepatocytes at 2 uM by LC/MS/MS analysis; details: t1/2
[13] = Half life in human intestine S9 fraction at 2 uM by LC/MS/MS analysis
[14] = target: Human immunodeficiency virus type 1 reverse transcriptase (Human immunodeficiency virus 1, UniProt Q72547); test: Inhibition of HIV1 reverse transcriptase
[15] = target: T1, DNA polymerase subunit gamma-1 (Homo sapiens) (UniProt P54098); test: Inhibition of human recombinant DNA polymerase gamma by scintillation counting
T1 sequence (whole entry): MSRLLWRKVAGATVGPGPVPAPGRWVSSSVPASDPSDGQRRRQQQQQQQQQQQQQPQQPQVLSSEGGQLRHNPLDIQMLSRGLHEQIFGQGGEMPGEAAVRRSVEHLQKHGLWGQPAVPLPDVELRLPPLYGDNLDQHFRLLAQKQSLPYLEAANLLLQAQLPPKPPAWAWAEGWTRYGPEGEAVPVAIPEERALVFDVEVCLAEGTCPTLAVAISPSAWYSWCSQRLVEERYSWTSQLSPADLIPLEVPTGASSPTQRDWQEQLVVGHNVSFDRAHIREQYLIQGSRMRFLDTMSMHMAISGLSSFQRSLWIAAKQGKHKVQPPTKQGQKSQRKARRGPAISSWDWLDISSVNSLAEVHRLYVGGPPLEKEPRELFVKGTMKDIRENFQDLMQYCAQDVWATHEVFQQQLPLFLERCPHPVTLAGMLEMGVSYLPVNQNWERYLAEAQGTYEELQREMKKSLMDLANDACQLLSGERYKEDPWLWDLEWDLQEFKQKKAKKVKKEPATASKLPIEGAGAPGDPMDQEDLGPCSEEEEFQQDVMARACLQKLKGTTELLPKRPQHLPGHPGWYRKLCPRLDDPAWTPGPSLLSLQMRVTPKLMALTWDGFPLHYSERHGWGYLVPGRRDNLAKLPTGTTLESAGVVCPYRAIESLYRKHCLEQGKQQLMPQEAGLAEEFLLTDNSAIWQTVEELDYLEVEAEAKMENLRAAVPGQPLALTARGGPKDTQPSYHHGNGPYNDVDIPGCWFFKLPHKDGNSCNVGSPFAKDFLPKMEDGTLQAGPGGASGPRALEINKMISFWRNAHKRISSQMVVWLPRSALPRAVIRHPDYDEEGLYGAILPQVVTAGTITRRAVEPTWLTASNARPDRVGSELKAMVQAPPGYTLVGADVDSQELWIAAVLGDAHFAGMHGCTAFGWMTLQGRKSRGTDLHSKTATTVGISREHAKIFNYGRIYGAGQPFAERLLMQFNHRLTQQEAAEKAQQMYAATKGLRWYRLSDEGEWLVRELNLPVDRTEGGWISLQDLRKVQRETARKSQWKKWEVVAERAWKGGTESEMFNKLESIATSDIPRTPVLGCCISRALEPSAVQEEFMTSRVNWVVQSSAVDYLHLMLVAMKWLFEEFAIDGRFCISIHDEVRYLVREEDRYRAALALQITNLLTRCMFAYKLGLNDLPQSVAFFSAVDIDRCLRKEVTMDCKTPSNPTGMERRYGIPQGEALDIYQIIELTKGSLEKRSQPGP

[16] = Selectivity for inhibition of HIV wild type reverse transcriptase over inhibition of human recombinant DNA polymerase gamma
PBMC [17] = test: Drug metabolism in Beagle dog PBMC assessed as 5-[(6-Amino-purin-9-yl)-4-fluoro-2,5-dihydro-furan-2-yloxymethyl] phosphonic acid diphosphate level after 5 hrs; assay type: ADME, cell-based, Canis lupus familiaris; method in brief: as §1
[18] = Human immunodeficiency virus 1, 3B, MT2, 120 h

Row | SMILES | clearance at 24 h [1] | CC50 at 120 h [3] | EC50 ([5]; mt2) | Activity [8] | Activity (PBMC [9]) | half-life at 2 µM [10] | half-life at 2 µM [11] | other results
1 | CC(C)OC(=O)[C@H](C)N[P@](=O)(CO[C@H](C)Cn1cnc2c(N)ncnc21)Oc1ccccc1 [TENOFOVIR ALAFENAMIDE] | 37.2 mL/min/kg | – | – | – | – | – | – | bioavailability [2]: 21%
2 | Nc1ncnc2c1ncn2[C@@H]1O[C@H](OCP(=O)(O)O)C=C1F [GS-9148] | – | > 100 µM | – | – | – | – | – | Ratio [4]: 10; EC50 [5, 18]: 10.6 µM; CC50 at 336 h [6]: > 300 µM
3 | C[C@H](NP(=O)(CO[C@@H]1C=C(F)[C@H](n2cnc3c(N)ncnc32)O1)Oc1ccccc1)C(=O)OC1CCC1 (stereo in doubt; 18r(A)) [(2S)-CYCLOBUTYL 2-((((2R,5R)-5-(6-AMINO-9H-PURIN-9-YL)-4-FLUORO-2,5-DIHYDROFURAN-2-YLOXY)METHYL)(PHENOXY)PHOSPHORYLAMINO)PROPANOATE (ENANTIOMERIC MIX)] | – | – | > 0.045 µM | 2527 pmol/min | 3.2 pmol/min | 140 min | – | bioavailability [7]: 9.8%; t1/2 ([11]; s9, 2 µM, 2 µM): 32 min
4 | CC(C)COC(=O)[C@H](Cc1ccccc1)NP(=O)(CO[C@@H]1C=C(F)[C@H](n2cnc3c(N)ncnc32)O1)Oc1ccccc1 (some centres not stated) | 61.7 mL/min/kg | 38.3 µM | – | 29655 pmol/min | 31 pmol/min | 28 min | 8.3 min | bioavailability [2]: 2.6%; EC50 [5, 18]: 0.006 µM
5 | C[C@H](NP(=O)(CO[C@@H]1C=C(F)[C@H](n2cnc3c(N)ncnc32)O1)Oc1ccccc1)C(=O)OC1CCC1.Cl.Cl (some centres not stated) | – | – | 0.021 µM | 23997 pmol/min | 19 pmol/min | 52 min | 3.9 min | bioavailability [7]: 18%
6 | C[C@H](NP(=O)(CO[C@@H]1C=C(F)[C@H](n2cnc3c(N)ncnc32)O1)Oc1ccccc1)C(=O)OC1CCC1 (stereo in doubt; 18r) [(2S)-CYCLOBUTYL 2-((((2R,5R)-5-(6-AMINO-9H-PURIN-9-YL)-4-FLUORO-2,5-DIHYDROFURAN-2-YLOXY)METHYL)(PHENOXY)PHOSPHORYLAMINO)PROPANOATE (ENANTIOMERIC MIX)] | 46 mL/min/kg | 57 µM | 0.036 µM | 18150 pmol/min | 7.7 pmol/min | – | 25 min | t1/2 [10]: 100 min; half-life at 2 µM [12]: 98 min; half-life at 2 µM [13]: 122 min
7 | CC(C)OC(=O)[C@H](C)NP(=O)(CO[C@@H]1C=C(F)[C@H](n2cnc3c(N)ncnc32)O1)Oc1ccccc1 (stereo in doubt; 24) [(2S)-ISOPROPYL 2-(((2R,5R)-5-(6-AMINO-9H-PURIN-9-YL)-4-FLUORO-2,5-DIHYDROFURAN-2-YLOXY)(PHENOXY)PHOSPHORYLAMINO)PROPANOATE (ENANTIOMERIC MIX)] | – | 139 µM | 0.0092 µM | 35000 pmol/min | 20 pmol/min | – | 15 min | t1/2 [10]: 103 min; half-life at 2 µM [12]: 159 min; half-life at 2 µM [13]: 106 min
8 | Nc1ncnc2c1ncn2[C@@H]1O[C@H](OCP(=O)(O)OP(=O)(O)OP(=O)(O)O)C=C1F | – | – | – | – | – | – | – | IC50 [14]: 1.9 µM; Activity [15]: 100 µM; fold change (FC) [16]: > 130; Activity (PBMC [17]): > 9 µM
